# Source: ChEMBL document CHEMBL1127686, “Synthesis of selective non-Ca(2+)-mobilizing inhibitors of D-myo-inositol 1,4,5-trisphosphate 5-phosphatase” (J Med Chem, 1994)
# Where “and” joins values, the source holds several entries; their conditions need not be identical. Equal values may be shown once.
# Tests used:
# [1] = Tested for binding affinity against Ins(1,4,5)-P3 5-phosphatase; parameters: species or system Homo sapiens
# [2] = Tested for binding affinity against human erythrocyte 5-phosphatase
# [3] = Competitive inhibition of Inositol 1,4,5-trisphosphate 5-phosphatase; parameters: species or system Homo sapiens
# [4] = Binding affinity for Inositol 1,4,5-trisphosphate kinase
# Summary of the method: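 Crude rat brain Ins(1,4,5)P3 3-kinase; inhibition of [3H]Ins(1,4,5)P3 phosphorylation measured; Km for Ins(1,4,5)P3 0.6 μM; Ki determined by a previously described method.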
# [5] = (§1) Competitive inhibition of human erythrocyte membrane Ins(1,4,5)P3 5-phosphatase
# Summary of the method: (§2)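 Ins(1,4,5)P3 5-phosphatase from human erythrocyte membrane; Ki determined by a previously described method, taken as the mean of at least three experiments.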
# Homo sapiens [6] = species on record: Homo sapiens; assay: Tested for Ca+2 potency in human neuroblastoma cells; type: functional
# Summary of the method: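 Ca2+ release from intracellular stores measured in electrically permeabilized human neuroblastoma cells; potency expressed as EC50.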
# Homo sapiens [7] = species on record: Homo sapiens; assay: as §1; summary of the method: as §2
smiles,measurement,setting,value
OC1C(O)C(OP(O)(O)=S)C(OP(O)(O)=S)C(O)C1OP(O)(O)=S (configuration not stated),Ki,[1],0.5 µM
OC1C(OP(O)(O)=S)C(O)C(OP(O)(O)=S)C(O)C1OP(O)(O)=S (configuration not stated),Ki,[1],0.43 µM
O=C(O)C(COP(=O)(O)O)OP(=O)(O)O (configuration not stated),Ki,[2],350 µM and 978 µM
O=P(O)(O)O[C@H]1[C@H](O)[C@@H](OP(=O)(O)O)[C@H](O)[C@@H](OP(=O)(O)O)[C@H]1O,Ki,[3],45 µM
OC1C(O)C(OP(O)(O)=S)C(OP(O)(O)=S)C(O)C1OP(O)(O)=S (stereo in doubt),Ki,[4],1.46 µM
same,Ki,[5],1.7 µM
OC1C(O)C(OP(O)(O)=S)C(OP(O)(O)=S)C(O)C1OP(O)(O)=S (stereo in doubt; 24),Ki,[4],247 µM
same,Ki,[2],0.3 µM
"O=P(O)(O)O[C@@H]1[C@H](O)[C@H](O)[C@@H](OP(=O)(O)O)[C@H](OP(=O)(O)O)[C@H]1O [INS(1,4,5)P3]",Ki,[3],39 µM
same,EC50,Homo sapiens [6],0.12 µM
same,Ki,[2],124 µM
same,Km,Homo sapiens [7],40 µM
